From paper PMC7985749 (CNS Drugs, 2021)

How the values were obtained:
[1] = CSF pharmacokinetics substudy; assay type: in vivo, human; details: male, human, oral
In short: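 Open-label cohorts of healthy volunteers got a single oral dose of 2 or 4 mg. CSF and plasma were sampled predose and at preset timepoints, n = 3 subjects per timepoint. Levels were measured by GLP-validated LC-MS/MS: ethyl acetate liquid–liquid extraction, C18 column, positive ESI, deuterated internal standard. LLOQ was 50 pg/mL (CSF) and 10 pg/mL (plasma). Unbound plasma concentration was total corrected by an in vitro dialysis fraction unbound.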

[2] = 28-day GLP toxicology study in rats; details: rat, in vivo, oral
[3] = Neuropsychological assessments; assay type: in vivo, human; details: SAD, MAD, or CSF cohorts
In short: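 Tests were VAS, LSEQ, WCST and Sternberg, run within the neurological evaluation. The trial was single-centre, randomized, double-blind and placebo-controlled in healthy volunteers. Dosing was oral: single doses of 0.2–4 mg (young males), 5 daily doses of 0.2–4 mg/day (young males and females), or 2.5 mg/day for 5 days (older adults). Assessments followed the scheduled timepoints.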

[4] = Adverse events / TEAEs, older adult; assay type: in vivo, human
[5] = Plasma pharmacokinetics, multiple ascending dose; assay type: in vivo, human; details: for Tmax / AUC(0-t) / Cmax / half-life: human, plasma, oral; for AUC(0-t) / Cmax / half-life: mean (CV %); for half-life: t½, 5 days
[6] = Safety and tolerability, all study stages; assay type: in vivo, human
[7] = Elderly cohort, active treatment, 5 days, n = 3

## Nc1nnc(CN[C@@H]2C[C@H]2c2ccc(OCc3ccccc3)cc2)o1 [vafidemstat]
[1]; CSF, 2 mg
  concentration at 6 h: 0.181 ng/mL
  concentration at 12 h: 0.17 ng/mL
[1]; CSF, 4 mg
  concentration at 2 h: 0.387 ng/mL
  concentration at 6 h: 0.734 ng/mL
  concentration at 12 h: 0.55 ng/mL
[1]; plasma (unbound), 2 mg
  concentration at 2 h: 0.316 ng/mL
  concentration at 6 h: 0.248 ng/mL
  concentration at 12 h: 0.186 ng/mL
[1]; plasma (unbound), 4 mg
  concentration at 2 h: 0.59 ng/mL
  concentration at 6 h: 0.871 ng/mL
  concentration at 12 h: 0.609 ng/mL
[2]
  NOAEL at 28 days: 0.2 mg/kg
[3]
  Sleeping or awakening patterns (LSEQ): did not disrupt sleeping or awakening patterns
  Somnolence and potential for abuse (VAS): did not provoke somnolence or reveal a potential for abuse
[3]; any dose level or parameter
  WCST or Sternberg test: No significant differences
[4]; [7]
  Number of TEAEs (% of total TEAEs): Asthenia: 1 (4.8) n (%)
  Number of TEAEs (% of total TEAEs): Blunted effect: 1 (4.8) n (%)
  Number of TEAEs (% of total TEAEs): Feeling cold: 1 (4.8) n (%)
  Number of TEAEs (% of total TEAEs): Gait disturbance: 1 (4.8) n (%)
  Number of TEAEs (% of total TEAEs): Headache: 3 (14.3) n (%)
  Number of TEAEs (% of total TEAEs): Musculoskeletal stiffness: 1 (4.8) n (%)
  Number of TEAEs (% of total TEAEs): Palpitations: 1 (4.8) n (%)
  Number of TEAEs (% of total TEAEs): Total: 10 (47.6) n (%)
  Number of TEAEs (% of total TEAEs): Vertigo: 1 (4.8) n (%)
[4]; MAD stage in older adult volunteers, with vafidemstat
  Number of treatment-related TEAEs: 10
[5]; 2.5 mg/day
  Pharmacokinetic profiles, young versus older adult populations: did not differ significantly
  Tmax: 2.33 h
[5]; both, 0.2 mg/day
  Tmax: 5.1 h
[5]; both, 0.2 mg/day, AUC0–t (D1), MAD 0.2 mg/day, day 1, young
  AUC(0-t): 18.7 ng·h/mL
[5]; both, 0.2 mg/day, AUC0–t,ss (D5), MAD 0.2 mg/day, day 5, young
  AUC(0-t): 37.7 ng·h/mL
[5]; both, 0.2 mg/day, Cmax (D1), MAD 0.2 mg/day, day 1, young
  Cmax: 1.28 ng/mL
[5]; both, 0.2 mg/day, Cmax,ss (D5), MAD 0.2 mg/day, day 5, young
  Cmax: 2.32 ng/mL
[5]; both, 0.2 mg/day, MAD 0.2 mg/day, young
  half-life: 22 h
[5]; both, 0.6 mg/day
  Tmax: 2.25 h
[5]; both, 0.6 mg/day, AUC0–t (D1), MAD 0.6 mg/day, day 1, young
  AUC(0-t): 50.6 ng·h/mL
[5]; both, 0.6 mg/day, AUC0–t,ss (D5), MAD 0.6 mg/day, day 5, young
  AUC(0-t): 114 ng·h/mL
[5]; both, 0.6 mg/day, Cmax (D1), MAD 0.6 mg/day, day 1, young
  Cmax: 3.69 ng/mL
[5]; both, 0.6 mg/day, Cmax,ss (D5), MAD 0.6 mg/day, day 5, young
  Cmax: 7.65 ng/mL
[5]; both, 0.6 mg/day, MAD 0.6 mg/day, young
  half-life: 22 h
[5]; both, 1 mg/day
  Tmax: 1.83 h
[5]; both, 1.5 mg/day
  Tmax: 1.17 h
[5]; both, 1.5 mg/day, AUC0–t (D1), MAD 1.5 mg/day, day 1, young
  AUC(0-t): 138 ng·h/mL
[5]; both, 1.5 mg/day, AUC0–t,ss (D5), MAD 1.5 mg/day, day 5, young
  AUC(0-t): 299 ng·h/mL
[5]; both, 1.5 mg/day, Cmax (D1), MAD 1.5 mg/day, day 1, young
  Cmax: 11.3 ng/mL
[5]; both, 1.5 mg/day, Cmax,ss (D5), MAD 1.5 mg/day, day 5, young
  Cmax: 23.6 ng/mL
[5]; both, 1.5 mg/day, MAD 1.5 mg/day, young
  half-life: 22 h
[5]; both, 2.5 mg/day
  Tmax: 2.17 h
[5]; both, 2.5 mg/day, AUC0–t (D1), MAD 2.5 mg/day, day 1, young
  AUC(0-t): 292 ng·h/mL
[5]; both, 2.5 mg/day, AUC0–t,ss (D5), MAD 2.5 mg/day, day 5, young
  AUC(0-t): 634 ng·h/mL
[5]; both, 2.5 mg/day, AUC0–t,ss (D5), MAD older adult 2.5 mg/day, day 5
  AUC(0-t): 442 ng·h/mL
[5]; both, 2.5 mg/day, Cmax (D1), MAD 2.5 mg/day, day 1, young
  Cmax: 26.6 ng/mL
[5]; both, 2.5 mg/day, Cmax,ss (D5), MAD 2.5 mg/day, day 5, young
  Cmax: 49.9 ng/mL
[5]; both, 2.5 mg/day, MAD 2.5 mg/day, young
  half-life: 22 h
[5]; both, 2.5 mg/day, MAD older adult 2.5 mg/day
  half-life: 23 h
[5]; both, 4 mg/day
  Tmax: 1.33 h
[5]; both, 4 mg/day, AUC0–t (D1), MAD 4.0 mg/day, day 1, young
  AUC(0-t): 564 ng·h/mL
[5]; both, 4 mg/day, AUC0–t,ss (D5), MAD 4.0 mg/day, day 5, young
  AUC(0-t): 994 ng·h/mL
[5]; both, 4 mg/day, Cmax (D1), MAD 4.0 mg/day, day 1, young
  Cmax: 56 ng/mL
[5]; both, 4 mg/day, Cmax,ss (D5), MAD 4.0 mg/day, day 5, young
  Cmax: 110 ng/mL
[5]; both, 4 mg/day, MAD 4.0 mg/day, young
  half-life: 20 h
[5]; 2.5 mg/day, AUC0–t (D1), MAD older adult 2.5 mg/day, day 1
  AUC(0-t): 258 ng·h/mL
[5]; 2.5 mg/day, Cmax (D1), MAD older adult 2.5 mg/day, day 1
  Cmax: 24.3 ng/mL
[5]; 2.5 mg/day, Cmax,ss (D5), MAD older adult 2.5 mg/day, day 5
  Cmax: 41 ng/mL
[6]; during the study
  Serious adverse events (SAEs): No SAEs
[6]; planned SAD or MAD (including older adult) cohorts
  Changes over time in hematological, biochemical, urinalysis parameters, vital signs, ECG values: No significant changes
[6]; three study stages (SAD, MAD, older adult), 120 AEs in total
  Number of AEs reported by subjects receiving vafidemstat: 90
[6]; volunteers treated with vafidemstat, three study stages, 108 TEAEs in total
  Number of TEAEs possibly or probably related to the study drug: 79
